Screens: PubChem BioAssay, several laboratories
An excerpt weighted towards active compounds, which were near 3.9% of everything screened.
FID counter: fluorescent intercalator displacement, NS3 helicase counter-screen; DNA fluorescent intercalator displacement, fluorescence; inhibition, % at 7.9 µM; actives 0.17% (n = 290,000); AID 1845; in the data active = inhibition above about 37%;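 note: higher means more ethidium bromide displaced from hairpin DNA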
HSF1 inh: HSF1 inhibition. AID 2098. actives 0.77% (n = 300,000). activity change, negative = inhibition, % at 7.5 µM (by protocol). NIH3T3-HGL HSE-luciferase, MG132-induced, luminescence 8 h; hits give low values;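 active = more than half of replicate wells show activity change below -50%, luminescence cut by over half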;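 note: luciferase reports HSF-1 transcriptional activity via heat shock element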
NS3 helicase inh: HCV NS3 helicase inhibition. AID 1800. inhibition, % at 10.9 µM. NS3 helicase DNA unwinding, Cy5 molecular beacon fluorescence. actives 0.56% (n = 290,000);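 active = inhibition above the mean of all tested compounds plus 3 SD, set per campaign, cut at about 35% in these data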
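test system = hepatitis C virus NS3 helicase domain fragment enzyme | reagent = annealed dual-labelled DNA beacon duplex, ATP-started | times = 1 h at 25 °C | detection = Cy5 fluorescence, 0 and 60 min reads | read-out basis = percent inhibition from t60/t0 fluorescence ratio | control set = DMSO and thioflavine S | replication = one well per compound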
HSP90 refold inh: blocks HSP90-mediated luciferase refolding in reticulocyte lysate | Rabbit reticulocyte lysate, luciferase refolding luminescence, 3 h | inhibition, % at 5.6 µM | actives 0.91% (n = 290,000) | AID 1789;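 active = inhibition above the screen-wide mean plus 3 SD, computed separately per campaign, cut at about 16% in these data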;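 note: inhibitors lower the luminescence because luciferase stays unfolded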
core dimer inh: blocks dimerization of HCV core protein. AID 1899. inhibition, % at 5 µM. TR-FRET GST/Flag-core106 dimerization, 1536-well. actives 0.33% (n = 300,000);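 active = inhibition above the mean of all tested compounds plus 3 SD, set per screening campaign, cut at about 45% in these data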
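System: GST-tagged and Flag-tagged HCV core protein residues 1-106 / Input: core106 proteins, GST 13.5 nM and Flag 17 nM / Buffer or medium: KF-containing HEPES buffer, pH 7.45, DTT, CHAPS, BSA / Probe or stimulus: Eu-anti-GST and XL665-anti-Flag labelled anti-tag antibodies / Schedule: 4 h, 22.5 °C incubation / Technique: TR-FRET 671 and 617 nm emission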
HSF-1 act: increases HSF-1 driven luciferase reporter signal | actives 1.7% (n = 300,000) | NIH3T3-HGL HSF-1 luciferase reporter, MG132, 8 h; 100% = twice DMSO control signal | activation, % at 9 µM | AID 504408;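 active = mean replicate activation of at least 50% with a set share of replicates each reaching 50%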
Numbers stand for hits; - = inactive; . = no result given.

SMILES | FID counter | HSF1 inh | NS3 helicase inh | HSP90 refold inh | core dimer inh | HSF-1 act
O=C(NC(=S)N1CCc2ccccc21)c1ccc(Br)o1 | - | - | - | - | - | 52
O=C(COc1ccc2c(c1)CCC2)NCc1cccc(Cl)c1 | - | - | - | - | - | -
CCCOc1ccc(Cl)cc1/C=C1/C(=O)ON=C1C | - | - | - | - | - | -
Cc1ccc2cc(CN(Cc3ccco3)C(=S)NCC3CCCO3)c(=O)[nH]c2c1C (centres undefined) | - | - | - | - | - | -
Cc1cc(C)nc(NS(=O)(=O)c2ccc(NC(=O)c3ccc(S(=O)(=O)N(C)C)cc3)cc2)n1 | - | - | - | - | - | -
Cc1ccccc1CSCC(=O)NCc1ccco1 | - | - | - | - | - | -
COc1ccc(OC)c(S(=O)(=O)N2CCC(C(=O)NCc3cccnc3)CC2)c1 | - | - | - | - | - | -
Cn1c(=O)oc2cc(S(=O)(=O)Nc3ccc4c(c3)OCCO4)ccc21 | - | - | - | - | - | -
CCCc1nnc(NC(=O)COc2ccc3c(c2)OCO3)s1 | - | - | - | - | - | -
Clc1ccc(-c2ccc(SCc3ccccn3)nn2)cc1 | - | - | - | - | - | 81
COc1ccc(/C=N/NC(=O)c2nc(Cl)c(Cl)c(N)c2Cl)cc1COc1ccccc1F | - | - | - | - | 57 | -
CCc1ccc(C(=O)COC(=O)CNC(=O)c2cccs2)cc1 | - | -86 | - | - | - | -
Cc1cccc2cc(CN(Cc3ccco3)C(c3nnnn3CCc3ccccc3)C(C)C)c(=O)[nH]c12 (centres undefined) | - | - | - | - | - | 198
CC(C)(C)c1ccc(-c2noc(CCC(N)=O)n2)cc1 | - | - | - | - | - | -
COc1ccc(C(=O)Nc2ccccc2C(=O)NCc2cccnc2)cc1OC | - | - | - | - | - | -
Nc1ccccc1-c1nc2ccccc2s1 | - | -71 | - | - | - | -
Nc1cccc2c1C(=O)N(CCOc1ccc(F)cc1)C2=O | - | - | - | - | - | 62
CCC1=NN(C(=O)COc2ccccc2)C(O)(c2ccncc2)C1 (centres undefined) | - | - | - | - | - | -
CCN1CCCC1CNC(=O)C1CCN(Cc2nc(-c3cccc(Br)c3)oc2C)CC1 (centres undefined) | 39 | - | - | - | - | -
O=C(O)c1ccc(N2C(=O)CC(SC(=NCc3ccc4c(c3)OCO4)Nc3ccc(F)cc3)C2=O)cc1 (centres undefined) | - | - | - | - | - | -
COc1ccc(C(=O)OC(C)C(=O)NC2CCCCC2C)cc1S(=O)(=O)N1CCOCC1 (centres undefined) | . | - | . | . | - | -
O=C(c1ccc2c(=O)n3c(nc2c1)CCCCC3)N1CCN(C(c2ccccc2)c2ccccc2)CC1 | - | - | - | - | - | 62
Cc1ccc(S(=O)(=O)Nc2cc3c(C(=O)Nc4ccccc4)c(C)oc3c3ccccc23)cc1 | - | - | - | - | 50 | -
O=C(NC(=Nc1nc2ccccc2o1)NC(=O)c1ccccc1)c1ccccc1 | - | - | - | - | - | -
CC(=O)c1ccc(-n2c(-c3cc(-c4ccsc4)n[nH]3)n[nH]c2=S)cc1 | - | - | - | - | - | -
SMILES | FID counter | HSF1 inh | NS3 helicase inh | HSP90 refold inh | core dimer inh | HSF-1 act
O=C(O)c1ccccc1COc1ccccc1Cl | - | -56 | - | - | - | -
CCn1c(C)nc2cc(C(=O)NNC(=S)Nc3ccc(Cl)cc3)ccc21 | - | - | - | - | - | -
CN(C)c1ccc(CNC(=O)CN(C)S(=O)(=O)c2ccc3c(c2)c(=O)n(C)c(=O)n3C)cc1 | - | - | - | - | - | -
CCOC(=O)C1=NN(c2ccc(C)cc2)C2(S1)SC(C(C)=O)=C(C)N2c1ccccc1 (centres undefined) | - | - | - | - | - | 62
Cc1occc1-c1nnc(SCC(=O)N(C)C)o1 | - | - | - | - | - | -
COCCNC(=S)N(CCc1c(C)[nH]c2ccccc12)Cc1cccnc1 | - | - | - | - | - | -
O=[N+]([O-])c1cc(-c2ncccn2)c([N+](=O)[O-])s1 | - | - | - | - | - | 97
COc1ccc(Nc2nc(N)nc(CSc3nc(C)cc(C)n3)n2)cc1 | - | -89 | - | - | - | -
c1ccc(CSc2ccc(-c3ccccn3)nn2)nc1 | - | - | - | - | - | -
CC(=Nc1ccc(C)cc1)c1sc2ccccc2c1O | - | - | - | - | - | -
COc1ccc(N(CC(=O)N2CCc3ccccc32)S(=O)(=O)c2c(C)noc2C)cc1 | - | - | - | - | - | 77
CCN(CC)Cc1c(O)ccc2c(=O)c(-c3ccc4c(c3)OCCO4)coc12 | - | - | - | - | - | -
COc1ccc(/C=N/NC(=O)c2nc(Cl)c(Cl)c(N)c2Cl)cc1COc1ccc(F)cc1F | - | - | - | - | 53 | -
O=C(c1cccc(-c2nnc(-c3ccccc3)o2)c1)N1CCCCC1 | - | - | - | - | - | 57
COc1ccc2cc(C(c3nnnn3C3CCCC3)N3CCCCCC3)c3nnnn3c2c1 (centres undefined) | - | - | - | - | - | -
CCCC(CCC)C(=O)Nc1ccc2c(c1)N(C(=O)CCN1CCN(C)CC1)c1ccccc1CC2 | - | -63 | - | - | - | -
CCOC(=O)C(=Cc1ccc(-c2ccsc2C(=O)OC)o1)C(=O)OCC | - | - | - | - | - | 90.0
NS(=O)(=O)c1ccc(NC2=CC(=O)C(=O)c3ccccc32)cc1 | - | -70 | - | - | - | -
CCOC(=O)c1ccc(NC(=O)COc2ccc(-n3cnnn3)cc2)cc1 | - | - | - | - | 58 | -
COc1cc(C(C(=O)NC(C)(C)C)N(C(=O)CNC(=O)c2cccs2)c2cccnc2)cc(OC)c1OC (centres undefined) | - | - | - | - | - | -
O=C(O)C1CCCCC1C(=O)Nc1ccc2c(c1)CCC2 (centres undefined) | - | - | - | - | - | 123
CCOc1ccc(NC(=O)C2CCCN(c3nn4c(=O)cc(C)nc4s3)C2)cc1 (centres undefined) | - | -62 | - | - | - | -
CC(C)c1ccc(OCC(=O)Nc2cccc3c2CCCC3)cc1 | - | - | - | - | - | -
CC1CN(C(=O)NCc2ccccc2)c2cc(Cl)ccc2O1 (centres undefined) | - | - | - | - | . | -
CCOC(=O)N1CCC(N2C(=O)c3ccccc3C2Nc2ccccc2C)CC1 (centres undefined) | - | - | - | - | - | -
CN(CC(=O)Nc1ccc(N2CCOCC2)cc1)Cc1c(O)ccc2ccccc12 | - | - | - | - | - | 198
COCCN(Cc1ccccc1)C(=S)Nc1ccc(Cl)cc1 | - | -54.2 | - | - | - | -
CCOC(=O)c1ccc(NC2=CC(=O)C(=O)c3ccccc32)cc1 | - | - | - | - | - | -
